Measured values: ChEMBL document CHEMBL3108706, “Design, synthesis, and biological activity of novel dicoumarol glucagon-like peptide 1 conjugates” (J Med Chem, 2013)

Columns and labels:
[1] = molecular target: Glucagon-like peptide 1 receptor (Homo sapiens, UniProt P43220); assay: Activation of human GLP-1 receptor overexpressed in HEK293 cells assessed as cAMP accumulation after 20 mins by HTRF assay; assay type: functional, cell-based
[2] = Half life in Sprague-Dawley rat plasma at 1000 ng/mL by LC-MS/MS analysis; assay type: ADME, cell-free
albumin = albumin (Homo sapiens, UniProt P02768); assay: Binding affinity to human serum albumin at 100 ug/mL after 3 hrs relative to control; assay type: ADME; conditions: read-out: PB (converted)
Method in brief: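 Peptide at 100 μg/mL in PBS (50 μL) was incubated with HSA-conjugated Sepharose resin for 3 h at 25 °C, then centrifuged (1000 rpm, 10 min). Unbound peptide in the supernatant was quantified by micro BCA assay. Nonspecific adsorption was corrected with NHS-inactivated, albumin-free resin.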

Sequence of albumin (P02768 whole entry): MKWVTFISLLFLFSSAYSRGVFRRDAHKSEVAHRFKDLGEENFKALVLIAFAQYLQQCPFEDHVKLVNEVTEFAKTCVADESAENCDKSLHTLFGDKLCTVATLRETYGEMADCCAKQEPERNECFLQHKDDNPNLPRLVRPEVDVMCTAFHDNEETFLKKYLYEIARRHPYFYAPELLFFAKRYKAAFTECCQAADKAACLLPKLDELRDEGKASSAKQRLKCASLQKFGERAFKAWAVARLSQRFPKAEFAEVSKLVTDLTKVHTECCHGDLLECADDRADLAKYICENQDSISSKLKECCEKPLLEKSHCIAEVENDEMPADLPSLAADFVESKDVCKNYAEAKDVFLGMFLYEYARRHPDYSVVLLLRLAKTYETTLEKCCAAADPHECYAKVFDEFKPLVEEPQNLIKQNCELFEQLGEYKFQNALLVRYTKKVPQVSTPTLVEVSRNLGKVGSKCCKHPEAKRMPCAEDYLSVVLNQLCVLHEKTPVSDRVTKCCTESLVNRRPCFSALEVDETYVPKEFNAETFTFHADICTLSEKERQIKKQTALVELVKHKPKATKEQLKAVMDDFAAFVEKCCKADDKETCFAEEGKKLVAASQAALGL
Sequence of Glucagon-like peptide 1 receptor (P43220 whole entry): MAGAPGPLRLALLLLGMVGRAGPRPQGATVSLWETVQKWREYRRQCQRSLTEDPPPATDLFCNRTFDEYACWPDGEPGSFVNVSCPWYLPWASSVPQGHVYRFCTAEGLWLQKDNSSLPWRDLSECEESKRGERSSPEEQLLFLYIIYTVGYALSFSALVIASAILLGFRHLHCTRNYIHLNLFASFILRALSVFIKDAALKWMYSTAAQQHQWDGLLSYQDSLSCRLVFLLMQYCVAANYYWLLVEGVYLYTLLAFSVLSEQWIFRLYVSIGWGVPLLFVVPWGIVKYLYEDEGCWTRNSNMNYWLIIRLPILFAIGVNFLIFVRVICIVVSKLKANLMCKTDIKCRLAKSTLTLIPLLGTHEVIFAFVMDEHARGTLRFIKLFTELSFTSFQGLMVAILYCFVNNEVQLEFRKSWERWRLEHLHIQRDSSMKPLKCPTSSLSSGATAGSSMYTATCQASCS

| Structure (SMILES) | EC50 [1] [pM] | half-life at 1000 ng/mL [2] [h] | fraction unbound at 3 h, 100 ug/mL (albumin) |
| --- | --- | --- | --- |
| CC[C@H](C)[C@H](NC(=O)[C@H](Cc1ccccc1)NC(=O)[C@H](CCC(=O)O)NC(=O)[C@H](CCCCN)NC(=O)[C@H](C)NC(=O)[C@H](C)NC(=O)[C@H](CCC(N)=O)NC(=O)CNC(=O)[C@H](CCC(=O)O)NC(=O)[C@H](CC(C)C)NC(=O)[C@H](Cc1ccc(O)cc1)NC(=O)[C@H](CO)NC(=O)[C@H](CO)NC(=O)[C@@H](NC(=O)[C@H](CC(=O)O)NC(=O)[C@H](CO)NC(=O)[C@@H](NC(=O)[C@H](Cc1ccccc1)NC(=O)[C@@H](NC(=O)CNC(=O)[C@H](CCC(=O)O)NC(=O)CNC(=O)[C@@H](N)Cc1cnc[nH]1)[C@@H](C)O)[C@@H](C)O)C(C)C)C(=O)N[C@@H](C)C(=O)N[C@@H](Cc1c[nH]c2ccccc12)C(=O)N[C@@H](CC(C)C)C(=O)N[C@H](C(=O)N[C@@H](CSC1CC(=O)N(CCCCCCCCCCCC(=O)Nc2ccc(C(c3c(O)c4ccccc4oc3=O)c3c(O)c4ccccc4oc3=O)cc2)C1=O)C(=O)NCC(=O)N[C@@H](CCCNC(=N)N)C(N)=O)C(C)C (stereo partly specified) | 18.1 | 38.6 | 0.168 |
| CC[C@H](C)[C@H](NC(=O)[C@H](Cc1ccccc1)NC(=O)[C@H](CCC(=O)O)NC(=O)[C@H](CCCCN)NC(=O)[C@H](C)NC(=O)[C@H](C)NC(=O)[C@H](CCC(N)=O)NC(=O)CNC(=O)[C@H](CCC(=O)O)NC(=O)[C@H](CC(C)C)NC(=O)[C@H](Cc1ccc(O)cc1)NC(=O)[C@H](CO)NC(=O)[C@H](CO)NC(=O)[C@@H](NC(=O)[C@H](CC(=O)O)NC(=O)[C@H](CO)NC(=O)[C@@H](NC(=O)[C@H](Cc1ccccc1)NC(=O)[C@@H](NC(=O)CNC(=O)[C@H](CCC(=O)O)NC(=O)CNC(=O)[C@@H](N)Cc1cnc[nH]1)[C@@H](C)O)[C@@H](C)O)C(C)C)C(=O)N[C@@H](C)C(=O)N[C@@H](Cc1c[nH]c2ccccc12)C(=O)N[C@@H](CC(C)C)C(=O)N[C@H](C(=O)N[C@@H](CCCCN)C(=O)NCC(=O)N[C@@H](CCCNC(=N)N)C(N)=O)C(C)C |  | 0.8 | 0.937 |
| CC[C@H](C)[C@H](NC(=O)[C@H](Cc1ccccc1)NC(=O)[C@H](CCC(=O)O)NC(=O)[C@H](CCCCN)NC(=O)[C@H](C)NC(=O)[C@H](C)NC(=O)[C@H](CCC(N)=O)NC(=O)CNC(=O)[C@H](CCC(=O)O)NC(=O)[C@H](CC(C)C)NC(=O)[C@H](Cc1ccc(O)cc1)NC(=O)[C@H](CO)NC(=O)[C@H](CSC1CC(=O)N(CCCCCC(=O)Nc2ccc(C(c3c(O)c4ccccc4oc3=O)c3c(O)c4ccccc4oc3=O)cc2)C1=O)NC(=O)[C@@H](NC(=O)[C@H](CC(=O)O)NC(=O)[C@H](CO)NC(=O)[C@@H](NC(=O)[C@H](Cc1ccccc1)NC(=O)[C@@H](NC(=O)CNC(=O)[C@H](CCC(=O)O)NC(=O)CNC(=O)[C@@H](N)Cc1cnc[nH]1)[C@@H](C)O)[C@@H](C)O)C(C)C)C(=O)N[C@@H](C)C(=O)N[C@@H](Cc1c[nH]c2ccccc12)C(=O)N[C@@H](CC(C)C)C(=O)N[C@H](C(=O)N[C@@H](CCCCN)C(=O)NCC(=O)N[C@@H](CCCNC(=N)N)C(N)=O)C(C)C (stereo partly specified) | 33.6 | 20.7 | 0.162 |
| CC[C@H](C)[C@H](NC(=O)[C@H](Cc1ccccc1)NC(=O)[C@H](CCC(=O)O)NC(=O)[C@H](CCCCN)NC(=O)[C@H](C)NC(=O)[C@H](C)NC(=O)[C@H](CCC(N)=O)NC(=O)CNC(=O)[C@H](CCC(=O)O)NC(=O)[C@H](CC(C)C)NC(=O)[C@H](Cc1ccc(O)cc1)NC(=O)[C@H](CO)NC(=O)[C@H](CO)NC(=O)[C@@H](NC(=O)[C@H](CC(=O)O)NC(=O)[C@H](CO)NC(=O)[C@@H](NC(=O)[C@H](Cc1ccccc1)NC(=O)[C@@H](NC(=O)CNC(=O)[C@H](CCC(=O)O)NC(=O)CNC(=O)[C@@H](N)Cc1cnc[nH]1)[C@@H](C)O)[C@@H](C)O)C(C)C)C(=O)N[C@@H](C)C(=O)N[C@@H](Cc1c[nH]c2ccccc12)C(=O)N[C@@H](CC(C)C)C(=O)N[C@H](C(=O)N[C@@H](CCCCN)C(=O)NCC(=O)N[C@@H](CCCNC(=N)N)C(=O)N[C@@H](CSC1CC(=O)N(CCC(=O)Nc2ccc(C(c3c(O)c4ccccc4oc3=O)c3c(O)c4ccccc4oc3=O)cc2)C1=O)C(N)=O)C(C)C (stereo partly specified) | 3 | 9.7 | 0.332 |

The remaining compounds from weak to strong by EC50 [1], led by results:

| EC50 [1] [pM] | half-life at 1000 ng/mL [2] [h] | fraction unbound at 3 h, 100 ug/mL (albumin) | Structure (SMILES) |
| --- | --- | --- | --- |
| 7.3 | 22.1 | 0.198 | CC[C@H](C)[C@H](NC(=O)[C@H](Cc1ccccc1)NC(=O)[C@H](CCC(=O)O)NC(=O)[C@H](CCCCN)NC(=O)[C@H](C)NC(=O)[C@H](C)NC(=O)[C@H](CCC(N)=O)NC(=O)CNC(=O)[C@H](CCC(=O)O)NC(=O)[C@H](CC(C)C)NC(=O)[C@H](Cc1ccc(O)cc1)NC(=O)[C@H](CO)NC(=O)[C@H](CO)NC(=O)[C@@H](NC(=O)[C@H](CC(=O)O)NC(=O)[C@H](CO)NC(=O)[C@@H](NC(=O)[C@H](Cc1ccccc1)NC(=O)[C@@H](NC(=O)CNC(=O)[C@H](CCC(=O)O)NC(=O)CNC(=O)[C@@H](N)Cc1cnc[nH]1)[C@@H](C)O)[C@@H](C)O)C(C)C)C(=O)N[C@@H](C)C(=O)N[C@@H](Cc1c[nH]c2ccccc12)C(=O)N[C@@H](CC(C)C)C(=O)N[C@H](C(=O)N[C@@H](CSC1CC(=O)N(CCCCCC(=O)Nc2ccc(C(c3c(O)c4ccccc4oc3=O)c3c(O)c4ccccc4oc3=O)cc2)C1=O)C(=O)NCC(=O)N[C@@H](CCCNC(=N)N)C(N)=O)C(C)C (stereo partly specified) |
| 6.5 | 19.3 | 0.273 | CC[C@H](C)[C@H](NC(=O)[C@H](Cc1ccccc1)NC(=O)[C@H](CCC(=O)O)NC(=O)[C@H](CCCCN)NC(=O)[C@H](C)NC(=O)[C@H](C)NC(=O)[C@H](CCC(N)=O)NC(=O)CNC(=O)[C@H](CCC(=O)O)NC(=O)[C@H](CC(C)C)NC(=O)[C@H](Cc1ccc(O)cc1)NC(=O)[C@H](CO)NC(=O)[C@H](CO)NC(=O)[C@@H](NC(=O)[C@H](CC(=O)O)NC(=O)[C@H](CO)NC(=O)[C@@H](NC(=O)[C@H](Cc1ccccc1)NC(=O)[C@@H](NC(=O)CNC(=O)[C@H](CCC(=O)O)NC(=O)CNC(=O)[C@@H](N)Cc1cnc[nH]1)[C@@H](C)O)[C@@H](C)O)C(C)C)C(=O)N[C@@H](C)C(=O)N[C@@H](Cc1c[nH]c2ccccc12)C(=O)N[C@@H](CC(C)C)C(=O)N[C@H](C(=O)N[C@@H](CSC1CC(=O)N(CCC(=O)Nc2ccc(C(c3c(O)c4ccccc4oc3=O)c3c(O)c4ccccc4oc3=O)cc2)C1=O)C(=O)NCC(=O)N[C@@H](CCCNC(=N)N)C(N)=O)C(C)C (stereo partly specified) |
| 4.9 | 0.6 | 0.939 | CC[C@H](C)[C@H](NC(=O)[C@H](Cc1ccccc1)NC(=O)[C@H](CCC(=O)O)NC(=O)[C@H](CCCCN)NC(=O)[C@H](C)NC(=O)[C@H](C)NC(=O)[C@H](CCC(N)=O)NC(=O)CNC(=O)[C@H](CCC(=O)O)NC(=O)[C@H](CC(C)C)NC(=O)[C@H](Cc1ccc(O)cc1)NC(=O)[C@H](CO)NC(=O)[C@H](CO)NC(=O)[C@@H](NC(=O)[C@H](CC(=O)O)NC(=O)[C@H](CO)NC(=O)[C@@H](NC(=O)[C@H](Cc1ccccc1)NC(=O)[C@@H](NC(=O)CNC(=O)[C@H](CCC(=O)O)NC(=O)CNC(=O)[C@@H](N)Cc1cnc[nH]1)[C@@H](C)O)[C@@H](C)O)C(C)C)C(=O)N[C@@H](C)C(=O)N[C@@H](Cc1c[nH]c2ccccc12)C(=O)N[C@@H](CC(C)C)C(=O)N[C@H](C(=O)N[C@@H](CS)C(=O)NCC(=O)N[C@@H](CCCNC(=N)N)C(N)=O)C(C)C |
| 3.2 | 0.7 | 0.949 | CC[C@H](C)[C@H](NC(=O)[C@H](Cc1ccccc1)NC(=O)[C@H](CCC(=O)O)NC(=O)[C@H](CS)NC(=O)[C@H](C)NC(=O)[C@H](C)NC(=O)[C@H](CCC(N)=O)NC(=O)CNC(=O)[C@H](CCC(=O)O)NC(=O)[C@H](CC(C)C)NC(=O)[C@H](Cc1ccc(O)cc1)NC(=O)[C@H](CO)NC(=O)[C@H](CO)NC(=O)[C@@H](NC(=O)[C@H](CC(=O)O)NC(=O)[C@H](CO)NC(=O)[C@@H](NC(=O)[C@H](Cc1ccccc1)NC(=O)[C@@H](NC(=O)CNC(=O)[C@H](CCC(=O)O)NC(=O)CNC(=O)[C@@H](N)Cc1cnc[nH]1)[C@@H](C)O)[C@@H](C)O)C(C)C)C(=O)N[C@@H](C)C(=O)N[C@@H](Cc1c[nH]c2ccccc12)C(=O)N[C@@H](CC(C)C)C(=O)N[C@H](C(=O)N[C@@H](CCCCN)C(=O)NCC(=O)N[C@@H](CCCNC(=N)N)C(N)=O)C(C)C |
| 3.2 | 18.6 | 0.248 | CC[C@H](C)[C@H](NC(=O)[C@H](Cc1ccccc1)NC(=O)[C@H](CCC(=O)O)NC(=O)[C@H](CCCCN)NC(=O)[C@H](C)NC(=O)[C@H](C)NC(=O)[C@H](CCC(N)=O)NC(=O)CNC(=O)[C@H](CCC(=O)O)NC(=O)[C@H](CC(C)C)NC(=O)[C@H](Cc1ccc(O)cc1)NC(=O)[C@H](CO)NC(=O)[C@H](CO)NC(=O)[C@@H](NC(=O)[C@H](CC(=O)O)NC(=O)[C@H](CO)NC(=O)[C@@H](NC(=O)[C@H](Cc1ccccc1)NC(=O)[C@@H](NC(=O)CNC(=O)[C@H](CCC(=O)O)NC(=O)CNC(=O)[C@@H](N)Cc1cnc[nH]1)[C@@H](C)O)[C@@H](C)O)C(C)C)C(=O)N[C@@H](C)C(=O)N[C@@H](Cc1c[nH]c2ccccc12)C(=O)N[C@@H](CC(C)C)C(=O)N[C@H](C(=O)N[C@@H](CCCCN)C(=O)NCC(=O)N[C@@H](CCCNC(=N)N)C(=O)N[C@@H](CSC1CC(=O)N(CCCCCC(=O)Nc2ccc(C(c3c(O)c4ccccc4oc3=O)c3c(O)c4ccccc4oc3=O)cc2)C1=O)C(N)=O)C(C)C (stereo partly specified) |
